# Screening data: PubChem BioAssay, The Scripps Research Institute Molecular Screening Center
# Shown are actives, neighbours in structure and some others; about 2% of the full set was active somewhere.
# SIAE primary: human SIAE inhibition, primary screen. SIAE FP-Rh probe binding, fluorescence polarization. 370,000 tested, 0.69% active. inhibition, % at 9.66 µM. AID 1053197. Q9HAT2;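 active means inhibition above a cutoff: mean of compounds within the control limits plus 3 SD of those, cut at about 17% in these data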;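 further: 0% = plate median of compound wells and 100% = probe without SIAE protein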
# HTRA1 inhibitor: HTRA1 (human) protease inhibition | AID 504803 | recombinant HTRA1, FP-rhodamine activity-based probe, fluorescence polarization | 340,000 tested, 0.5% active | inhibition, % at 5.96 µM | Q92743; in the data active means inhibition above about 36%;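 further: 0% = enzyme with DMSO and 100% = wells lacking enzyme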
# Target sequence (Q92743 whole entry, looked up): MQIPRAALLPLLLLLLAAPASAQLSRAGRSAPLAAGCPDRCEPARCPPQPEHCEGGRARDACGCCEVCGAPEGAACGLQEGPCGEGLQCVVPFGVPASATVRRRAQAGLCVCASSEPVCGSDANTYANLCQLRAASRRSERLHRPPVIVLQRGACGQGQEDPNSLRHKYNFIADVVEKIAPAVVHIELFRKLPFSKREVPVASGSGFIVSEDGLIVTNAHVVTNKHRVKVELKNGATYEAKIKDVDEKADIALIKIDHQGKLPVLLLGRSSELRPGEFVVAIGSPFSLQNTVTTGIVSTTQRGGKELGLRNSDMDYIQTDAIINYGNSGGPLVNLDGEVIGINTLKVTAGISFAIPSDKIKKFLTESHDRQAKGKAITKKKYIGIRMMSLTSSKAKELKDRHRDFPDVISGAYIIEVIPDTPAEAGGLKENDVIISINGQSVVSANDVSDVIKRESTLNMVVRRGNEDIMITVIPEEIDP
# TCR CD3 inh: human TCR-CD3 binding inhibition; 360,000 tested, 0.37% active; TAMRA-labeled TCR probe fluorescence, biochemical; inhibition, % at 9.4 µM; AID 651800;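 further: recombinant mutant TCR 2C K166C tagged with TAMRA read by polarization; 0% = receptor in buffer alone and 100% = receptor with positive control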
# TDP2 inh: TDP2 (human) inhibition, absorbance primary screen; O95551; recombinant TDP2, T5PNP hydrolysis, p-nitrophenol absorbance 415 nm; inhibition, % at 12.8 µM; 370,000 tested, 0.34% active; AID 720702;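 active means inhibition above the mean of all tested compounds plus 3 SD, set per campaign, cut at about 25% in these data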;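 further: 0% = DMSO with enzyme and 100% = buffer with substrate but no TDP2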
#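 Incubation: 2 h at 37 °C; Test system: recombinant human TDP2; Quantity: enzyme 120 nM; Read-out basis: percent inhibition; Medium: 50 mM Tris-HCl pH 7.5 with Mg2+, KCl, DTT, BSA; Repeats: single replicate; Compound: 12.8 µM single point, 1% DMSO; Signal: epi absorbance; Reagent: 5 mM T5PNP chromogenic substrate; Benchmarks: no-enzyme high, DMSO-plus-enzyme low.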
# PAD4 inh: PAD4 (human) enzyme inhibition; inhibition, % at 6.36 µM; 330,000 tested, 0.41% active; AID 485272; recombinant PAD4, RCA probe fluorescence polarization;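 active means percent inhibition above a cutoff equal to the mean of all tested compounds plus 3 SD, cut at about 15% in these data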;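 further: 0% = PAD4 with RCA probe and DMSO and 100% = probe without PAD4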
# mABHD4 FP: inhibits mouse alpha/beta hydrolase domain 4. Q8VD66. purified mABHD4, FP-Rh probe fluorescence polarization. inhibition, % at 8.92 µM. 370,000 tested, 0.54% active;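 active means inhibition exceeding the mean over every tested compound plus 3 SD, cut at about 30% in these data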;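 further: 0% = plate median of compound wells and 100% = S159A mutant with DMSO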
#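 System: mouse ABHD4 enzyme, wild type / Medium: HEPES pH 7.0, NaCl, Pluronic buffer / Reagent: FP-Rh activity-based fluorescent probe / Control set: S159A mutant high control, sample median low control / Detection: fluorescence polarization with parallel and perpendicular emission, 525/598 nm / Schedule: 45 min + 60 min at 25 °C / Compound dosing: 8.92 µM, single dose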
# BSA TAMRA ctr: BSA probe counter-screen for TCR-CD3 inhibitors. shares compounds with TCR CD3 inh. TAMRA-labeled BSA probe fluorescence counterscreen. inhibition, % at 9.4 µM. 1,200 tested, 10% active; in the data active means inhibition above about 23%;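 further: 0% = buffer low control and 100% = reference high control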
# TCR-CD3 inh conf: confirmation of human TCR-CD3 interaction inhibitors. TAMRA-labeled TCR probe fluorescence binding assay. inhibition, % at 9.4 µM. shares compounds with TCR CD3 inh. 1,200 tested, 48% active
# ABHD4 confirm: ABHD4 (mouse) inhibition, FP confirmation. shares compounds with mABHD4 FP. 1,800 tested, 55% active. purified mABHD4, FP-Rh probe fluorescence polarization. inhibition, % at 8.92 µM;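 active means mean inhibition across replicates above the hit cutoff set in the primary screen, cut at about 30% in these data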;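 further: 0% = wild-type ABHD4 with DMSO and 100% = catalytically dead S159A mutant with DMSO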
# TDP2 confirm: confirmation of human TDP2 inhibitors; recombinant human TDP2, absorbance read-out; shares compounds with TDP2 inh; inhibition, % at 12.8 µM; 1,100 tested, 22% active; in the data active means inhibition above about 25%;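 further: 0% = vehicle with enzyme and 100% = no enzyme buffer only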
# SIAE inh conf: human SIAE inhibition, confirmation; SIAE FP-Rh activity-based probe, fluorescence polarization; shares compounds with SIAE primary; 2,300 tested, 13% active; inhibition, % at 9.66 µM;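 active means mean inhibition of the replicates above the hit cutoff set in the primary screen, cut at about 17% in these data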;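 further: 0% = SIAE with DMSO and probe and 100% = probe without SIAE; inhibitors lower polarization as more probe stays unbound to SIAE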
# * marks the source's active call; other numbers are inactive results; . = no result shown; + = active, no number. Unless noted, no stated cut-off is given here; in the data, active means inhibition above about 19%; inactive means the rest.
SMILES,SIAE primary,HTRA1 inhibitor,TCR CD3 inh,TDP2 inh,PAD4 inh,mABHD4 FP,BSA TAMRA ctr,TCR-CD3 inh conf,SIAE inh conf,others
COC(=O)C[C@H]1CC[C@H]2[C@H](COc3ccc(NC(=O)C4CCOCC4)cc3C(=O)N2C)O1,-1,.,.,4,.,-3,.,.,.,
CS(=O)(=O)N1CCC(NC(=O)Nc2ccc(OC(F)(F)F)cc2)CC1,6,5,-4,7,1,3,.,.,.,
Nc1cnccc1C(=O)O,20*,20,65*,0,12,86*,33*,25*,5,ABHD4 confirm=22
CN(C)c1ccc(C=Cc2nccc3ccccc23)cc1,131*,.,157*,-5,.,112*,145*,88*,20*,ABHD4 confirm=85*
COc1ccc(CC(=O)Nc2nc(OCCN3CCCC3=O)cnc2-c2cccc(C(F)(F)F)c2)cc1,-2,.,-3,5,.,-23,.,.,.,
Cc1ccc(S(=O)(=O)N2CCCCC2)cc1NC(=O)COC(=O)C1(C)CC1(Cl)Cl (centres undefined),-8,-11,3,-4,-1,-9,.,.,.,
O=C1CCC(=O)c2ccc3c4c(ccc1c24)CC3,19*,1,34*,13,.,28,-5,2,-6,
CN(C)C(=O)c1cccc(-c2cnc3c(NC=O)cc(-c4ccccc4N(C)C)cn23)c1,29*,.,42*,29*,.,74*,21,16,2,ABHD4 confirm=71*;TDP2 confirm=17
CC(=O)c1ccc(NC(=O)[C@@H]2CCCN2C(=O)OC(C)(C)C)cc1,-2,5,-6,8,1,4,.,.,.,
O=C(O)c1ccc2c(c1)C1C=CCC1C(c1ccncc1)N2 (centres undefined),1,6,-2,2,-12,-1,.,.,.,
Nc1cccc2cc(S(=O)(=O)O)ccc12,20*,14,27*,27*,.,64*,14,15,2,
COc1cc2c(cc1NC(=O)CSc1nnc(COc3ccccc3)n1Cc1ccco1)oc1ccccc12,0,.,.,-5,.,-5,.,.,.,
Cc1ccc(S(=O)(=O)Nc2ccccc2)cc1[N+](=O)[O-],-4,1,3,2,.,-2,.,.,.,
N#Cc1ccc(C(=O)N2CCC3CC2c2cc(-c4ccccc4)ccc23)cc1 (centres undefined),6,-11,7,-3,.,-5,.,.,.,
Clc1ccc(/C=N/Nc2ncnc3nc[nH]c23)cc1,2,3,-1,8,-3,-2,.,.,.,
Cc1cc(-c2csc(NC(=O)C3=COCCO3)n2)c(C)n1C,26*,10,22*,18,1,10,-10,-3,-2,
CC(=O)[C@@]1(O)Cc2c(O)c3c(c(O)c2[C@H](O[C@H]2C[C@H](N)[C@H](O)[C@H](C)O2)C1)C(=O)c1ccccc1C3=O,81*,.,175*,12,.,101*,+,167*,81*,
O=C(N/N=C/c1cc(Br)cc(Br)c1O)c1cccc(N2CCCC2=O)c1,41*,18,37*,4,-2,12,-14,48*,20*,
CC#CCCCC(=O)Nc1ccc(C(=O)O)cc1,1,-2,-1,-2,-6,-6,.,.,.,
CCC[C@@H](/C=C/C(=O)OC(C)(C)C)Sc1ccccc1OC,-4,.,.,5,.,3,.,.,.,
CN(CCC#N)C(=O)COC(=O)c1c2c(nc3ccccc13)/C(=C\c1ccco1)CC2,19*,30,34*,1,.,45*,-11,34*,6,ABHD4 confirm=-9
